One series deals with L1210. Put plainly: Cytostatic activity against mouse L1210 cells after 48 hrs by coulter counter analysis. Format: functional, cell-based. The following applies: L1210, 48 h. In short, it runs like this: (§1)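 Tumor cell proliferation assay with murine leukemia and human T-lymphoblast cells. IC50 is the concentration that inhibits proliferation by 50%. Values are means of at least two independent experiments.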

The next series relates to CCRF-CEM. The experiment in a line: Cytostatic activity against human CEM cells after 72 hrs by coulter counter analysis. Format: functional, cell-based. The method, boiled down: as §1
Series [1] deals with BXPC-3. Put plainly: Cytostatic activity against human BxPC3 cells after 72 hrs by MTS assay. Format: functional, cell-based. As to conditions: BXPC-3, 72 h. In short, it runs like this: (§2)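 Pancreatic carcinoma cell proliferation assay. IC50 is the concentration that inhibits tumor cell proliferation by 50%. Values are means of at least two independent experiments.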
A general note: Tetrazolium assays rely on reduction of a dye to a coloured formazan, in cell work by metabolically active cells.

The test system of series [2] is MIA PaCa-2. Put plainly: Cytostatic activity against human MIAPaCa2 cells after 72 hrs by MTS assay. Type of series: functional, cell-based. As to conditions: MIA PaCa-2, 72 h. In short, it runs like this: as §2
In series [3] the test system is MIA PaCa-2. The experiment in a line: Ratio of gemcitabine IC50 to compound IC50 for human MIAPaCa2 cells after 72 hrs by MTS assay. Type of series: functional.
Series [4] deals with MIA PaCa-2. Put plainly: Antitumor activity against human MIAPaCa2 cells xenografted in Balb/c nude mouse assessed as tumor growth inhibition at 0.076 mmol/kg, ip measured on day 7. Type of series: functional, organism-based.
Series [5] has as its system Mus musculus. Put plainly: Toxicity in Balb/c nude mouse xenografted with human MIAPaCa2 cells assessed as change in body weight at 0.19 to 0.076 mmol/kg, ip administered 2 times per week for 2 weeks measured every week during compound treatment relative to vehicle-treated control. The following applies: in vivo, 336 h. Type of series: organism-based, MIA PaCa-2. (In general: In xenograft studies the graft and the host belong to different species.)

The test system of series [6] is Mus musculus. Put plainly: Toxicity in Balb/c nude mouse xenografted with human BxPC3 cells assessed as change in body weight at 0.19 to 0.076 mmol/kg, ip administered 2 times per week for 2 weeks measured every week during compound treatment. Type of series: organism-based, BXPC-3. As to conditions: in vivo, 336 h.
Series [7] concerns MIA PaCa-2. The experiment in a line: Antitumor activity against human MIAPaCa2 cells xenografted in Balb/c nude mouse assessed as tumor growth inhibition at 0.19 mmol/kg, ip administered every week for 3 weeks. Format: functional, organism-based.
The nature of series [8]: Cytotoxicity against human PANC1 cells assessed as cell viability by MTT assay in absence of hENT1 inhibitor dipyridamole. Type of series: functional, cell-based. As to conditions: PANC-1. The method, boiled down: (§3)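 PANC1 pancreatic cancer cells were grown with the test agent, with or without dipyridamole to block hENT1 nucleoside transport. Viable cells were counted by colorimetric MTT assay, and EC50 was taken as the concentration blocking proliferation by 50%.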

A short description of series [9]: Cytotoxicity against human PANC1 cells assessed as cell viability by MTT assay in presence of hENT1 inhibitor dipyridamole. Format: functional, cell-based. As to conditions: PANC-1. In short, it runs like this:
as §3

The nature of series [10]: Cytotoxicity against human RT112 cells assessed as cell viability by MTT assay in absence of dCK substrate deoxycytidine. Type of series: functional, cell-based. As to conditions: RT-112. In short, it runs like this: (§4)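 RT112 cancer cells were grown with the test agent, with or without 2′-deoxycytidine as a competing dCK substrate to mimic dCK down-regulation. Viable cells were counted by colorimetric MTT assay, and EC50 was taken as the concentration blocking proliferation by 50%.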

Series [11] in a line: Prodrug activation assessed as carboxypeptidase Y (unknown origin)-mediated formation of (S)-2-((((2R,3R,5R)-5-(4-amino-2-oxopyrimidin-1(2H)-yl)-4,4-difluoro-3-hydroxytetrahydrofuran-2-yl)methoxy)oxidophosphorylamino)propanoate at 3 mg measured within 12 hrs by [31P]-NMR spectroscopic analysis. In short, it runs like this:
(§5)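 The prodrug was dissolved in acetone-d6 with Trizma buffer (pH 7.6). A blank spectrum was recorded at 25 °C, then carboxypeptidase Y was added. Conversion was followed by 31P NMR spectra recorded over time, with peaks assigned by chemical shift.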

Series [12] is described as follows: Prodrug activation in human MIAPaCa2 cells assessed as formation of dFdCTP after 24 hrs in presence of hENT1 inhibitor NBTI. Type of series: cell-based. As to conditions: mia paca-2, 24 h. The method, boiled down: (§6)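 Pancreatic cells were exposed to the agent for 24 h, with or without a dCK inhibitor or the hENT1 inhibitor NBTI. Intracellular dFdCTP was measured by UPLC-MS/MS on a C18 column. Elution used a 10 mM ammonium acetate/acetonitrile gradient at 700 μL/min. Detection was by triple-quadrupole heated electrospray, transition m/z 502.0→159.0 at 37 V collision energy.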

Series [13] in a line: Prodrug activation in human BxPC3 cells assessed as formation of dFdCTP after 24 hrs in presence of hENT1 inhibitor NBTI. Type of series: cell-based. The following applies: bxpc-3, 24 h. In short, it runs like this: as §6
Series [14] has as its system Serum. Put plainly: Prodrug activation in human serum assessed as formation of (S)-2-((((2R,3R,5R)-5-(4-amino-2-oxopyrimidin-1(2H)-yl)-4,4-difluoro-3-hydroxytetrahydrofuran-2-yl)methoxy)oxidophosphorylamino)propanoate at 5 mg measured after 5.5 hrs by [31P]-NMR spectroscopic analysis. Type of series: cell-free. In short, it runs like this: (§7)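 The prodrug was incubated in human or rat serum and followed over time by 31P NMR. Metabolites were assigned by chemical shift. Human serum spectra were resolved by Lorentz-Gauss deconvolution.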

The nature of series [15]: Cytotoxicity against human RT112 cells assessed as cell viability by MTT assay in presence of dCK substrate deoxycytidine. Type of series: functional, cell-based. As to conditions: RT-112. In short, it runs like this:
as §4

A further series deals with Cytidine deaminase (Homo sapiens, UniProt P32320). The experiment in a line: Drug degradation assessed as recombinant human cytidine deaminase-mediated dFdU formation at 100 uM measured at 30 mins by UV absorption spectroscopic analysis. Format: ADME. As to conditions: 0.5 h. In short, it runs like this:
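The nucleoside or prodrug was incubated with cytidine deaminase for 30 min. Deamination was followed by UV absorbance spectra recorded between 220 and 350 nm.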

Series [16] is described as follows: Prodrug activation assessed as carboxypeptidase Y (unknown origin)-mediated formation of (2S)-2-((((2R,3R,5R)-5-(4-amino-2-oxopyrimidin-1(2H)-yl)-4,4-difluoro-3-hydroxytetrahydrofuran-2-yl)methoxy)(phenoxy)phosphorylamino)propanoate at 3 mg measured within 10 mins by [31P]-NMR spectroscopic analysis. In short, it runs like this: as §5
A short description of series [17]: Prodrug activation assessed as carboxypeptidase Y (unknown origin)-mediated formation of (S)-2-((((2R,3R,5R)-5-(4-amino-2-oxopyrimidin-1(2H)-yl)-4,4-difluoro-3-hydroxytetrahydrofuran-2-yl)methoxy)oxidophosphorylamino)propanoate at 3 mg measured after 10 mins by [31P]-NMR spectroscopic analysis. In short, it runs like this: as §5
Series [18] concerns Serum. The experiment in a line: Prodrug activation in rat serum assessed as formation of (S)-2-((((2R,3R,5R)-5-(4-amino-2-oxopyrimidin-1(2H)-yl)-4,4-difluoro-3-hydroxytetrahydrofuran-2-yl)methoxy)oxidophosphorylamino)propanoate at 5 mg measured after 6.5 mins by [31P]-NMR spectroscopic analysis. Type of series: cell-free. In short, it runs like this:
as §7

A short description of series [19]: Prodrug activation in human BxPC3 cells assessed as formation of dFdCTP after 24 hrs in presence of dCK inhibitor 2T2D. Type of series: cell-based. The following applies: bxpc-3, 24 h. In short, it runs like this:
as §6

Series [20] relates to BXPC-3. Put plainly: Antitumor activity against human BxPC3 cells xenografted in Balb/c nude mouse assessed as tumor growth inhibition at 0.19 mmol/kg, ip administered every week for 3 weeks. Format: functional, organism-based.
Series [21] is described as follows: Prodrug activation in human MIAPaCa2 cells assessed as formation of dFdCTP after 24 hrs in presence of dCK inhibitor 2T2D. Format: cell-based. As to conditions: mia paca-2, 24 h. In short, it runs like this: as §6

Data on six molecules can be found in ChEMBL document CHEMBL3124861, “Application of ProTide technology to gemcitabine: a successful approach to overcome the key cancer resistance mechanisms leads to a new agent (NUC-1031) in clinical development” (J Med Chem, 2014).

Each structure is given as a SMILES string. Active and inactive are the calls of the source. The rule behind the calls is not given here.

Chain of Cytidine deaminase (P32320 whole entry): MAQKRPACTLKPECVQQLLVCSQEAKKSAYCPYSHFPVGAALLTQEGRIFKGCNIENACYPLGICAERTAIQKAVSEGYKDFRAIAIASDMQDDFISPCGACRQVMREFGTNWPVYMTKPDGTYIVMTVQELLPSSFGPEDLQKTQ

Broadly, the IC50 is the concentration that inhibits the measured activity by half. In the case of `CCCCCCOC(=O)[C@H](C)NP(=O)(OC[C@H]1O[C@@H](n2ccc(N)nc2=O)C(F)(F)[C@@H]1O)Oc1ccccc1` (stereo partly drawn), the IC50 is 16 nM in the series on L1210 and 81 nM in the series with CCRF-CEM.

On to `C[C@H](NP(=O)(OC[C@H]1O[C@@H](n2ccc(N)nc2=O)C(F)(F)[C@@H]1O)Oc1ccccc1)C(=O)OCC(C)(C)C` (stereo partly drawn), for which the IC50 with L1210 was found to be 390 nM; with BXPC-3 [1] it was 360 nM; in the series on CCRF-CEM, 440 nM; in the series with MIA PaCa-2 [2] it was 1410 nM.

On to `C[C@H](NP(=O)(OC[C@H]1O[C@@H](n2ccc(N)nc2=O)C(F)(F)[C@@H]1O)Oc1cccc2ccccc12)C(=O)OC1CCCCC1` (stereo partly drawn), for which the IC50 came to 320 nM in the series on L1210 and 140 nM with CCRF-CEM.

Take `C[C@H](NP(=O)(OC[C@H]1O[C@@H](n2ccc(N)nc2=O)C(F)(F)[C@@H]1O)Oc1cccc2ccccc12)C(=O)OC1CCCC1` (stereo partly drawn): the IC50 was determined as 180 nM in the series with L1210, 150 nM in the series on BXPC-3 [1], 110 nM in the series with CCRF-CEM and 460 nM with MIA PaCa-2 [2]. Further, in the series with MIA PaCa-2 [3], the “Ratio IC50” value was found to be 2.

As usually defined, the EC50 is the concentration that produces a half-maximal response. Take `C[C@H](NP(=O)(OC[C@H]1O[C@@H](n2ccc(N)nc2=O)C(F)(F)[C@@H]1O)Oc1ccccc1)C(=O)OCc1ccccc1` (stereo partly drawn) [FOSGEMCITABINE PALABENAMIDE]: the TGI result in the series on MIA PaCa-2 [4], in the series with MIA PaCa-2 [7] and in the series with BXPC-3 [20] was “Active” in each case. For the same molecule, the Activity in the series with Mus musculus [5] was below 4%; with Mus musculus [6], “Non-toxic”. Besides, the EC50 is 190000 nM in series [8], 162000 nM in series [9], 0.2 nM in [10] and 0.7 nM in series [15]. Besides, the IC50 was 35 nM in the series with L1210, 150 nM with BXPC-3 [1], 100 nM in the series on CCRF-CEM and 440 nM in the series on MIA PaCa-2 [2]. Further, the Drug metabolism entry (in [11]; in [12]; in [13]; in the series with Serum [14]; in series [16]; in [17]) was “Active” in each case. Also, the Drug metabolism result (with Serum [18]; in [19]; in series [21]) was “Active” each time. In addition, on Cytidine deaminase, the Stability entry is recorded as “Stable”.

With `C[C@H](NP(=O)(OC[C@H]1O[C@@H](n2ccc(N)nc2=O)C(F)(F)[C@@H]1O)Oc1ccccc1)C(=O)OC1CCCCC1` (stereo partly drawn), the IC50 in the series with L1210 came out at 600 nM; in the series with CCRF-CEM, 420 nM.
